Data: PubChem BioAssay
Inconclusive results are not listed.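 The calls were made as follows, unless noted: active = viability increase at or above a cutoff of the median across tested compounds plus 3 SD (cut at about 8.5% in these data, passing the limit was not always enough); inconclusive = some gains above the cutoff, reason not given; inactive = the rest.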

How the values were obtained:
[1] = S. cerevisiae growth inhibition in permissive medium (OD615), pilot counter-assay for S. cerevisiae lifespan shortening project, permissive growth control (AID 705;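 active = growth inhibition above 25% in both replicates, a cutoff set 3 SD above the mean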); settings: OD615, 24 h, at 10 µM, active compounds read high
Procedure, shortened: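 assay system = Saccharomyces cerevisiae strain carrying genetically modified DeaD replicative-lifespan system | medium = SC raffinose/galactose permissive medium | dosing = 10 µM single dose, 0.25% DMSO | schedule = 24 h compound exposure at 30 °C after 4 h pre-growth | measured by = OD at 615 nm | read-out basis = growth inhibition from lowered OD615 after 24 h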

[2] = S. cerevisiae growth inhibition in restrictive medium, OD615, pilot screen, restrictive growth control, yeast lifespan reduction project (AID 706;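 active = growth inhibition above a set limit, 3 SD over mean compound inhibition, in both replicates, cut at about 43% in these data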;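 also: modified DeaD lifespan yeast strain shifted to restrictive glucose medium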); settings: OD615, 48 h, at 10 µM, active compounds read high
Procedure, shortened: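 Buffer or medium: CSMM-D glucose medium. Material: genetically modified Saccharomyces cerevisiae, DeaD replicative lifespan assay strain. Times: 48 h compound exposure at 30 °C. Measured by: optical density at 615 nm.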

[3] = doxorubicin toxicity protection in MRP-1 cells – H69AR cells, CellTiter-Glo, duplicate, MRP-1 activator project, pilot screen (AID 807); settings: H69AR viability with doxorubicin, CellTiter-Glo luminescence; at 10 µM; active compounds read high;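 also: compound pretreatment 18-22 h then 72 h combined with doxorubicin; 0% = doxorubicin alone and 100% = vehicle without doxorubicin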
[4] = viability of HCT116 without oncogenic beta-catenin – human colon tumor cells, pilot screen (AID 823;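 active = cell viability at or below a set limit in both duplicate runs, the limit being the all-compound median minus 4 SD, cut at about 23% in these data, passing the limit was not always enough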;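 also: 0% = wells killed by 20 µM Hyamine and 100% = untreated DMSO cell wells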); settings: HCT116 beta-catenin knockout viability, CellTiter-Glo, 60 h; at 10 µM; active compounds read low
[5] = viability of PTEN-null HCT116 cells – cell-based, HCT116 clonal line, CellTiter-Glo, pilot screen (AID 824;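 active = viability at or below 27.92% in each of two runs, the all-compound median minus 4 SD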;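 also: 0% = 20 µM Hyamine control and 100% = vehicle cell control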); settings: HCT116 PTEN-deleted viability, 60 h, at 10 µM, active compounds read low
[6] = RAM pathway blockade in budding yeast – dse1pr::URA3 reporter, 5-FOA selection, pilot screen (AID 869;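 active = inhibition over a set limit, the all-compound mean plus 3 SD, in both replicate runs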;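 also: 0% = DMSO wells with no growth and 100% = 10 µM 1-NA-PP1 with full growth; RAM network block rescues cells from 5-FOA so hits raise OD615 growth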); settings: S. cerevisiae dse1pr::URA3 5-FOA growth, OD615, 2 d; at 10 µM; active compounds read high; strain carries analog-sensitive mutant Cbk1 kinase
[7] = RAM signaling pathway blockade in yeast – S. cerevisiae, Pdr1DBD-CYC8 efflux-inhibited sensitized strain, primary screen (AID 1298;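 active = RAM network inhibition above 8.4% in each of two replicates, 3 SD over the compound average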;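 also: 0% = DMSO untreated cells without growth and 100% = 10 µM 1-NA-PP1 full growth; higher means more yeast growth rescued from 5-FOA killing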); settings: S. cerevisiae cbk1-as DSE1-URA3 strain, 5-FOA growth OD615, 2 d; at 50 µM; active compounds read high

CCC/C(O)=C1\C(=O)CC(C)(C)CC1=NCCO
inactive: growth inhibition [1] 1.41% | growth inhibition [2] 11.1% | viability increase [3] -0.35% | viability [4] 91.9% | viability [5] 98.6% | inhibition [6] 2.65% | RAM network inhibition [7] 3.31%

CCCc1cc(C(=O)NC2CCCC2)no1
inactive: growth inhibition [1] -11.7% | growth inhibition [2] -2.35% | viability increase [3] 0.7% | viability [4] 103% | viability [5] 98.1% | inhibition [6] 0.365% | RAM network inhibition [7] 3.3%

CCOC(=O)N1CCC(C(=O)Nc2ccc(OCC)cc2)CC1
inactive: growth inhibition [1] 5.44% | growth inhibition [2] -3.75% | viability increase [3] -1.27% | viability [4] 88% | viability [5] 93.9% | inhibition [6] 0.495% | RAM network inhibition [7] 6.44%

COc1ccc(C2C(C(=O)NCCN(C)C)c3ccccc3C(=O)N2C)cc1OC (configuration not stated)
inactive: growth inhibition [1] -7.69% | growth inhibition [2] -1.69% | viability increase [3] -0.77% | viability [4] 100% | viability [5] 97.9% | inhibition [6] -0.2% | RAM network inhibition [7] 1.92%

CC1(C)CC(=O)N(CC(=O)N2CCN(c3ncccn3)CC2)c2ccccc2S1(=O)=O
inactive: growth inhibition [1] -6.82% | growth inhibition [2] -9.5% | viability increase [3] 0.27% | viability [4] 102% | viability [5] 91.8% | inhibition [6] 0.48% | RAM network inhibition [7] -0.32%

CCN1CCN(C(CNS(=O)(=O)c2ccc(OC)cc2)c2cccnc2)CC1 (configuration not stated)
inactive: growth inhibition [1] -0.57% | growth inhibition [2] 8.5% | viability increase [3] -1.16% | viability [4] 105% | viability [5] 98.2% | inhibition [6] 3.57% | RAM network inhibition [7] 3.38%

COc1ccc(NC(=O)Nc2ccc3c(c2)N(C)C(=O)CS3)cc1OC
inactive: growth inhibition [1] -18.9% | growth inhibition [2] -18.2% | viability increase [3] -4.94% | viability [4] 88% | viability [5] 75.9% | inhibition [6] 2.05% | RAM network inhibition [7] 5.75%

CCOC(=O)C1=C2N(C)c3ccccc3N2CCC1=O
inactive: growth inhibition [1] 8.71% | growth inhibition [2] 4.85% | viability increase [3] -3.21% | viability [4] 97.5% | viability [5] 93.8% | inhibition [6] 1.9% | RAM network inhibition [7] -0.41%

CN(C)S(=O)(=O)c1ccc2c(c1)c(=O)c(C(=O)N1CCOCC1)cn2C
inactive: growth inhibition [1] -8.25% | growth inhibition [2] 2.44% | viability increase [3] 0.13% | viability [4] 103% | viability [5] 89.4% | inhibition [6] 1.79% | RAM network inhibition [7] -0.67%

CCc1ccccc1NC(=O)c1cc2sccc2n1C
inactive: growth inhibition [1] -8.19% | growth inhibition [2] 0.86% | viability increase [3] 1.11% | viability [4] 90.4% | viability [5] 80.3% | inhibition [6] 0.28% | RAM network inhibition [7] 4.98%

Cn1cc(CC(=O)NCCCN2CCCC2=O)c2ccccc21
inactive: growth inhibition [1] -3.36% | growth inhibition [2] -11.5% | viability increase [3] -1.83% | viability [4] 99.3% | viability [5] 87.3% | inhibition [6] 0.77% | RAM network inhibition [7] -0.89%

CCOc1ccc(NC(=O)N(CCN(C)C)C(C)c2ccncc2)cc1 (configuration not stated)
inactive: growth inhibition [1] 2.97% | growth inhibition [2] 4.26% | viability increase [3] -1.59% | viability [4] 85.6% | viability [5] 90.2% | inhibition [6] 1.05% | RAM network inhibition [7] 1.38%

Brc1cccc(-c2nnc3sc(CNC4CCCC4)cn23)c1
inactive: growth inhibition [1] -6.88% | growth inhibition [2] 5.62% | viability increase [3] -0.97% | viability [4] 95.7% | viability [5] 89.6% | inhibition [6] 1.56% | RAM network inhibition [7] 3.26%

COC(=O)C1=C(C)N(c2cc(Cl)cc(Cl)c2)C(=O)C1
inactive: growth inhibition [1] -2.8% | growth inhibition [2] -18.3% | viability increase [3] -6.24% | viability [4] 28.2% | viability [5] 45.7% | inhibition [6] 0.14% | RAM network inhibition [7] 2.04%

Cc1ccc(-c2nnc3n2N=C(c2ccc(Br)cc2)CS3)cc1
inactive: growth inhibition [1] 1.27% | growth inhibition [2] 15.8% | viability increase [3] -2.58% | viability [4] 102% | viability [5] 90.5% | inhibition [6] 2.41% | RAM network inhibition [7] 4.62%

c1ccc2c(c1)nc(NCC1CCCO1)c1nnnn12 (configuration not stated)
inactive: growth inhibition [1] -4.03% | growth inhibition [2] 4.6% | viability increase [3] -3.64% | viability [4] 101% | viability [5] 97.6% | inhibition [6] 1.34% | RAM network inhibition [7] 2.87%

Cc1sc2nc(SCC(=O)N3CCOCC3)[nH]c(=O)c2c1C
inactive: growth inhibition [1] -1.58% | growth inhibition [2] -1.96% | viability increase [3] -1.93% | viability [4] 105% | viability [5] 92.2% | inhibition [6] 1.8% | RAM network inhibition [7] 2.17%

CC(C)Cc1nnc(NC(=O)CCN2C(=O)c3ccccc3C2=O)s1
inactive: growth inhibition [1] 5.23% | growth inhibition [2] 16% | viability increase [3] 0.42% | viability [4] 106% | viability [5] 98.4% | inhibition [6] 1.21% | RAM network inhibition [7] 9.47%

CCCNC(=O)C(Cc1ccccc1)NS(=O)(=O)c1ccc2c(c1)CCC(=O)N2 (configuration not stated)
inactive: growth inhibition [1] -5.35% | growth inhibition [2] -3.94% | viability increase [3] 0.26% | viability [4] 101% | viability [5] 102% | inhibition [6] 0.755% | RAM network inhibition [7] 1.71%

O=C(Nc1ccc(-c2nc3cccnc3s2)cc1)c1ccc(Br)o1
inactive: growth inhibition [1] 11.6% | growth inhibition [2] 19.6% | viability increase [3] 3.03% | viability [4] 105% | viability [5] 101% | inhibition [6] 1.11% | RAM network inhibition [7] 0.96%

C1CCC(Nc2nnnn2C2CCCCC2)CC1
inactive: growth inhibition [1] -16.8% | growth inhibition [2] -16.1% | viability increase [3] -2.17% | viability [4] 90.4% | viability [5] 92.5% | inhibition [6] 1.41% | RAM network inhibition [7] 3.33%

CC1CN(C(=O)Nc2ccc3snnc3c2)c2ccccc21 (configuration not stated)
inactive: growth inhibition [1] -4.18% | growth inhibition [2] -6.81% | viability increase [3] -2.57% | viability [4] 82% | viability [5] 75% | inhibition [6] 2.52% | RAM network inhibition [7] 4.27%

CCN(CC)c1ccc(NS(=O)(=O)c2ccc3c(c2)oc(=O)n3C)c(C)c1
inactive: growth inhibition [1] -8.04% | growth inhibition [2] -10.8% | viability increase [3] -2.73% | viability [4] 83.2% | viability [5] 72.6% | inhibition [6] 1.33% | RAM network inhibition [7] -0.57%

COCCNC(=O)CS(=O)Cc1nc(-c2ccccc2C)oc1C (configuration not stated)
inactive: growth inhibition [1] -8.16% | growth inhibition [2] 5.6% | viability increase [3] -0.56% | viability [4] 100% | viability [5] 98% | inhibition [6] 0.23% | RAM network inhibition [7] 2.05%

O=C1CSC(=O)N1CC(O)COc1ccc(Cl)cc1 (configuration not stated)
inactive: growth inhibition [1] 0.955% | growth inhibition [2] -20.5% | viability increase [3] 3.19% | viability [4] 102% | viability [5] 91.9% | inhibition [6] 0.995% | RAM network inhibition [7] 1.1%

CCOC(=O)c1c(C)n(C)c2ccc(OCC(O)CN3CCN(C)CC3)cc12 (configuration not stated)
inactive: growth inhibition [1] -9.58% | growth inhibition [2] -16.5% | viability increase [3] -1.87% | viability [4] 96.2% | viability [5] 106% | inhibition [6] 1.1% | RAM network inhibition [7] -0.99%

CN1CCc2c(c3ccccc3n2Cc2ccccc2)C1
inactive: growth inhibition [1] -5.23% | growth inhibition [2] -8.68% | viability increase [3] -5.7% | viability [4] 57.9% | viability [5] 63.9% | inhibition [6] 1.27% | RAM network inhibition [7] 5.12%

COc1cc(C2NC(=O)NC(C)=C2C(=O)OCc2ccc(C)cc2)cc(OC)c1O (configuration not stated)
inactive: growth inhibition [1] -12.9% | growth inhibition [2] -10.8% | viability increase [3] 3.29% | viability [4] 89.9% | viability [5] 82.1% | inhibition [6] 0.03% | RAM network inhibition [7] 0.58%

O=C(Nc1ccc2nc3n(c(=O)c2c1)CCCCC3)c1ccccn1
inactive: growth inhibition [1] -2.29% | growth inhibition [2] 2.34% | viability increase [3] 1.28% | viability [4] 102% | viability [5] 107% | inhibition [6] 0.8% | RAM network inhibition [7] -2.05%

CC(=O)Nc1ccc(C2Nc3ccccc3C(=O)N2C2CCCCC2)cc1 (configuration not stated)
inactive: growth inhibition [1] -5.95% | growth inhibition [2] -9.11% | viability increase [3] -1.42% | viability [4] 94.9% | viability [5] 93.6% | inhibition [6] 2.73% | RAM network inhibition [7] -0.56%

COC(=O)C1=C(C)NC(=O)CC1c1cc2c(cc1Br)OCO2 (configuration not stated)
inactive: growth inhibition [1] 4.83% | growth inhibition [2] 7.57% | viability increase [3] -1.64% | viability [4] 106% | viability [5] 94.7% | inhibition [6] 1.42% | RAM network inhibition [7] 5.87%

Cc1nnc(Sc2nc3c(c(=O)[nH]c(=O)n3C)n2CCCc2ccccc2)s1
inactive: growth inhibition [1] -8.19% | growth inhibition [2] -13.4% | viability increase [3] -2.42% | viability [4] 95.1% | viability [5] 94.7% | inhibition [6] 1.21% | RAM network inhibition [7] 2.87%

Nc1cccc(C(=O)Nc2ccc3nc(-c4cccnc4)[nH]c3c2)c1
inactive: growth inhibition [1] -2% | growth inhibition [2] -4.3% | viability increase [3] -1.88% | viability [4] 109% | viability [5] 102% | inhibition [6] 2.84% | RAM network inhibition [7] 6.1%

O=C(C1CCCN(c2nnc(-n3cccc3)s2)C1)N1CCN(c2ccccc2)CC1 (configuration not stated)
inactive: growth inhibition [1] -4% | growth inhibition [2] -4.55% | viability increase [3] -1.11% | viability [4] 88.9% | viability [5] 86.5% | inhibition [6] 0.485% | RAM network inhibition [7] 1.12%

Clc1cccc(CSc2nnc(-c3ccccn3)n2Cc2ccco2)c1
inactive: growth inhibition [1] -8.18% | growth inhibition [2] 21.1% | viability increase [3] -1.98% | viability [4] 71.4% | viability [5] 75.3% | inhibition [6] 1.69% | RAM network inhibition [7] 12.3%

O=C(Nc1nnc(-c2ccc(F)cc2)o1)c1ccco1
inactive: growth inhibition [1] -6.49% | growth inhibition [2] -4.85% | viability increase [3] -3.74% | viability [4] 97.5% | viability [5] 92.8% | inhibition [6] 1.46% | RAM network inhibition [7] 0.1%
